Reference: ChEMBL document CHEMBL1145937, “Optimization of the pharmacophore model for 5-HT7R antagonism. Design and synthesis of new naphtholactam and naphthosultam derivatives” (J Med Chem, 2003)

These compounds were tested against T1, 5-hydroxytryptamine receptor 7 (Rattus norvegicus, UniProt P32305) (assay: Binding affinity towards 5-hydroxytryptamine receptor 7 on rat hypothalamus membranes using [3H]5-CT as radioligand.).
Format: tissue-based, Membrane
Summary of the method: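 Rat hypothalamus homogenized in ice-cold 50 mM Tris-HCl pH 7.4, spun at 48 000g, washed and preincubated at 37 °C for 10 min. Membranes were resuspended in Tris buffer with 4 mM CaCl2, 1 mg/mL ascorbic acid, 0.01 mM pargyline and 3 μM pindolol, then incubated 120 min at 23 °C with 0.5 nM [3H]-5-CT. Nonspecific binding was set by 10 μM 5-HT. GF/C filtration, scintillation counting. Ki from IC50 via Cheng–Prusoff; 2–4 assays in triplicate.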

T1 sequence (P32305 whole entry): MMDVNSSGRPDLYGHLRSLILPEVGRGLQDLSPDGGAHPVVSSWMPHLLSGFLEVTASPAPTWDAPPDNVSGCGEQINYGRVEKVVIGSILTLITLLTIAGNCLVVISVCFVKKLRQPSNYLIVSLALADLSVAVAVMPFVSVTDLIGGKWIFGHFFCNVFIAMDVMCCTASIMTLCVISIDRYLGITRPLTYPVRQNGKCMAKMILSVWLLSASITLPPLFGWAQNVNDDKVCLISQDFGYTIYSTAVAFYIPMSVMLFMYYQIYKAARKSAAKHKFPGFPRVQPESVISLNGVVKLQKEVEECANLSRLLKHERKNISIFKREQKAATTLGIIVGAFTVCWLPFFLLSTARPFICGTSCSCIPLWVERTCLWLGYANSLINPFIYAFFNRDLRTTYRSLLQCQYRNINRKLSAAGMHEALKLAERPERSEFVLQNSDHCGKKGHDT

`O=C1c2cccc3cccc(c23)N1CCCCN1CC=C(c2ccccc2)CC1` and `O=C1c2cccc3cccc(c23)N1CCCCCN1CC=C(c2ccccc2)CC1` cannot be ordered by Ki: > 1 µM for the first, > 1 µM for the second.

Compared with `COc1ccccc1N1CCN(CN2C(=O)c3cccc4cccc2c34)CC1`, `COc1ccccc1N1CCN(CCCN2C(=O)c3cccc4cccc2c34)CC1` is lower in Ki: > 10 µM for the first, 0.398 µM for the second.

`O=C1c2cccc3cccc(c23)N1CCCCN1CCC(C2CCCCC2)CC1` and `O=C1c2cccc3cccc(c23)N1CCCCN1CCN(C2CCCCC2)CC1` cannot be ordered by Ki: > 1 µM for the first, > 10 µM for the second.

`CC(C)C1CCN(CCCCCN2C(=O)c3cccc4cccc2c34)CC1` and `CC1CCN(CCCCN2C(=O)c3cccc4cccc2c34)CC1` cannot be ordered by Ki: > 1 µM for the first, > 1 µM for the second.

Compared with `CC1CCN(CCC2CCCN2S(=O)(=O)c2cccc(O)c2)CC1` (single isomer, unassigned), `Cc1cccc(S(=O)(=O)N(C)[C@H](C)CCN2CCC(C)CC2)c1` [SB-258719] is 2.5-fold higher in Ki: 0.0316 µM for the first, 0.0794 µM for the second. The first binds more tightly here.

`COc1ccccc1N1CCN(CCCCCCN2C(=O)c3cccc4cccc2c34)CC1` and `O=C1c2cccc3cccc(c23)N1CCCCCCN1CCN(c2ccccc2)CC1` cannot be ordered by Ki: > 1 µM for the first, > 1 µM for the second.

`O=C1c2cccc3cccc(c23)N1CCCCCN1CCN(C2CCCCC2)CC1` and `O=C1c2cccc3cccc(c23)N1CCCCN1CCCCC1` cannot be ordered by Ki: > 10 µM for the first, > 10 µM for the second.

First: O=C1c2cccc3cccc(c23)N1CCCCN1CCC(c2ccccc2)CC1
Second: O=C1c2cccc3cccc(c23)N1CCCCN1CCN(c2ccccc2)CC1
The Ki of the first is higher: > 1 µM for the first, 0.631 µM for the second.

First: O=S1(=O)c2cccc3cccc(c23)N1CCCCCCN1CCN(c2ccccc2)CC1
Second: O=S1(=O)c2cccc3cccc(c23)N1CCCCN1CCN(c2ccccc2)CC1
The Ki of the first is higher: > 1 µM for the first, 1 µM for the second. The second binds more tightly here.

`O=C1c2cccc3cccc(c23)N1CCCN1CCN(c2ccccc2)CC1` and `O=C1c2cccc3cccc(c23)N1CN1CCN(c2ccccc2)CC1` cannot be ordered by Ki: > 10 µM for the first, > 10 µM for the second.

`CC1CCN(CCCCCN2c3cccc4cccc(c34)S2(=O)=O)CC1` and `CC1CCN(CCCCCCN2c3cccc4cccc(c34)S2(=O)=O)CC1` cannot be ordered by Ki: > 10 µM for the first, > 10 µM for the second.

`Cn1ccnc1SCCCCN1C(=O)c2cccc3cccc1c23` and `CN1CCN(CCCCN2C(=O)c3cccc4cccc2c34)CC1` cannot be ordered by Ki: > 10 µM for the first, > 10 µM for the second.

Going from `O=C1Nc2cccc3c2C1(CCCCN1CC=C(c2ccccc2)CC1)CCC3` (stereo not drawn) to `O=S1(=O)c2cccc3cccc(c23)N1CCCCN1CCCCC1`, the Ki rises from 0.0501 µM to > 10 µM.

`O=S1(=O)c2cccc3cccc(c23)N1CCCCCN1CCC(C2CCCCC2)CC1` and `CC1CCN(CCCCN2c3cccc4cccc(c34)S2(=O)=O)CC1` cannot be ordered by Ki: > 10 µM for the first, > 10 µM for the second.

For `CN1CCN(CCCCN2c3cccc4cccc(c34)S2(=O)=O)CC1`, the Ki was > 10 µM.

These compounds were tested against T2, 5-hydroxytryptamine receptor 7 (Homo sapiens, UniProt P34969) (assay: Non-selective inhibitory activity was determined against 5-hydroxytryptamine 7 receptor).
T2 sequence (P34969 whole entry): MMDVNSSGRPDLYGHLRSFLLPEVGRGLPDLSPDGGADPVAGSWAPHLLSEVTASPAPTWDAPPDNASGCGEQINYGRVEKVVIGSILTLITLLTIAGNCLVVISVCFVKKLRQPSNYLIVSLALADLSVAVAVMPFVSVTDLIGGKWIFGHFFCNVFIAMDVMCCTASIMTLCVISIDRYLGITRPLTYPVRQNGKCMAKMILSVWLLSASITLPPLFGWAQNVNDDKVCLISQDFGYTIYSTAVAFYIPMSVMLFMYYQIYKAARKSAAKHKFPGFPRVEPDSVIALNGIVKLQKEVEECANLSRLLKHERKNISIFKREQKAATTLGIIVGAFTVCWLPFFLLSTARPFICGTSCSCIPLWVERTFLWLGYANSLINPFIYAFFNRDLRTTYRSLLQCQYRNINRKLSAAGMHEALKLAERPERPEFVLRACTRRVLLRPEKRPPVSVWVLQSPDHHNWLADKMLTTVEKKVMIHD

In order of falling Ki:
1. CC(C)(C)[C@@]1(O)CCN2C[C@@H]3c4ccccc4CCc4cccc(c43)[C@H]2C1  0.0631 µM
2. CN1CCC(=C2c3ccccc3C=Cc3ccccc32)CC1 [CYPROHEPTADINE]  0.0501 µM
3. Cc1nc2sccn2c(=O)c1CCN1CCC(=C(c2ccc(F)cc2)c2ccc(F)cc2)CC1 [RITANSERIN]  0.0158 µM
4. CCC(CO)NC(=O)[C@@H]1C=C2c3cccc4c3c(cn4C)C[C@H]2N(C)C1 (single isomer, unassigned) [METHYSERGIDE]  0.0126 µM
5. CCN(CC)C(=O)[C@@H]1C=C2c3cccc4[nH]c(Br)c(c34)C[C@H]2N(C)C1  0.01 µM
6. CN1C[C@@H](NS(=O)(=O)N(C)C)C[C@@H]2c3cccc4c3c(cn4C)C[C@H]21 [MESULERGINE]  0.00794 µM

The compounds below were run against T2, 5-hydroxytryptamine receptor 7 (assay: Binding affinity towards cloned human 5-hydroxytryptamine 7 receptor was determined in HEK293 cells using [3H]5-CT as radioligand).
Format: cell-based

In order of falling Ki:
1. C[C@H]1CCCN(CC[C@H](C)N(C)S(=O)(=O)c2cccc3ccccc23)C1  100 µM
2. C[C@@H]1CCCN(CC[C@H](C)N(C)S(=O)(=O)c2cccc3ccccc23)C1  1.58 µM
3. C[C@H]1CCCN(CC[C@@H](C)N(C)S(=O)(=O)c2cccc3ccccc23)C1  0.631 µM
4. CC1CCN(CC[C@@H](C)N(C)S(=O)(=O)c2cccc3ccccc23)CC1  0.0316 µM
5. CC1CCN(CC[C@@H]2CCCCN2S(=O)(=O)c2cccc3ccccc23)CC1  0.0158 µM
6. COc1cccc(S(=O)(=O)N2CCC[C@H]2CCN2CCC(C)CC2)c1  0.01 µM
7. CC1CCN(CC[C@@H]2CCCN2S(=O)(=O)c2cccc3ccccc23)CC1  0.01 µM
8. CC1CCN(CC[C@@H]2CCCN2S(=O)(=O)c2ccc(Cl)c(Cl)c2)CC1  0.00398 µM
9. CC1CCN(CC[C@@H]2CCCN2S(=O)(=O)c2cccc(Br)c2)CC1  0.002 µM

These compounds were tested against T1, 5-hydroxytryptamine receptor 7 (assay: Binding affinity towards cloned rat 5-hydroxytryptamine 7 receptor was determined using [3H]5-HT as radioligand).

In order of rising Ki:
1. Cc1cccc(C#N)c1-c1cccc2c1-c1cccc3c1[C@@H](C2)N(C)CC3  0.00398 µM
2. COc1cccc(OC)c1-c1cccc2c1-c1cccc3c1[C@@H](C2)N(C)CC3  0.0126 µM
3. Cc1cccc(O)c1-c1cccc2c1-c1cccc3c1[C@@H](C2)N(C)CC3  0.0251 µM

These compounds were tested against T2, 5-hydroxytryptamine receptor 7 (assay: Binding affinity towards human recombinant 5-hydroxytryptamine 7 receptor was determined using [3H]5-CT as radioligand).

Compound `O=C1Nc2cccc3c2C1(CCCCN1CCN(C2CCCCC2)CC1)CCC3` (stereo not drawn) has a Ki of 100 µM.
